Results: article PMC3644109 (Nature Communications, 2013)

Key:
AtALMT9 [1] = target: T1, AtALMT9 (Arabidopsis thaliana, UniProt Q9LS46); assay: patch clamp of excised cytosolic-side-out vacuolar patches, chloride current; type: biochemical; details: activator; 1 mM cytosolic; 100 mM chloride bath, pH 7.5
T1 sequence (Q9LS46 1-598): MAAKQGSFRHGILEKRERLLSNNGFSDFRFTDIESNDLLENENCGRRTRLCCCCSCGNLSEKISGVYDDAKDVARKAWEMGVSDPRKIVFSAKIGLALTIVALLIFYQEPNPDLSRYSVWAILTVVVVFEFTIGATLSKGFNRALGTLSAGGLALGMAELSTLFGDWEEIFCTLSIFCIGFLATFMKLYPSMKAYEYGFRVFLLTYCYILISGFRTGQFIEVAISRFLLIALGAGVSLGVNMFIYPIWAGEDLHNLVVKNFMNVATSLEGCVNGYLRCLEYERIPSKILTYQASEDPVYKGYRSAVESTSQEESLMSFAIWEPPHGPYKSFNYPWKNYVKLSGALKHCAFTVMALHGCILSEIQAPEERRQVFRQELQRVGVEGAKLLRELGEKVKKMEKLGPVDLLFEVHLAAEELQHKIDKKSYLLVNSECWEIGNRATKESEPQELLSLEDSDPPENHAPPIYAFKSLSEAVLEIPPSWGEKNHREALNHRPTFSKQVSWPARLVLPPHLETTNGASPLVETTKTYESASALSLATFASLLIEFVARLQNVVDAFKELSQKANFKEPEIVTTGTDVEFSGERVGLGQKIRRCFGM
In short: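 Vacuoles came from transiently transformed N. benthamiana leaves expressing the channel (2–3 days post-agroinfiltration) and were released from mesophyll protoplasts by EDTA and mild osmotic shock. Excised cytosolic-side-out patches (seal >2 GΩ) were held in symmetrical chloride: pipette 100 mM HCl pH 6, bath 100 mM HCl, 3 mM MgCl₂, 0.1 mM CaCl₂ pH 7.5. Test compound was perfused on the cytosolic side. Steady currents were compared at -120 mV, before versus after.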

AtALMT9 [2] = target: T1, AtALMT9; assay: patch clamp of excised cytosolic-side-out vacuolar patches, chloride current; type: biochemical; details: activator, not permeant, -120 mV, chloride bath, pH 7.5
AtALMT9 [3] = target: T1, AtALMT9; assay: patch clamp of excised cytosolic-side-out vacuolar patches, Hill fit; type: cell-based
[4] = substrate: O=C(O)C[C@H](O)C(=O)O; assay: cells, lysate or membranes; details: malate transport into vacuole

Molecule: O=C(O)/C=C/C(=O)O [fumarate]
- fold increase of chloride current at 1 mM (AtALMT9 [1]): 5.7±0.4 fold

Molecule: O=C(O)c1cccc(C(=O)O)c1 [isophtalate]
- fold increase of chloride current (AtALMT9 [2]): 2.1±0.1 fold

Molecule: O=C(O)C[C@H](O)C(=O)O [malate]
- EC50 (AtALMT9 [3]): 300 µM

Molecule: O=C(O)CC(=O)C(=O)O [oxaloacetate]
- fold increase of chloride current at 1 mM (AtALMT9 [1]): 2.0±0.2 fold

B1: AtALMT9 (Arabidopsis thaliana) (protein)
chain: T1 sequence (Q9LS46 1-598)
- Km [4]: 27 mM
